Assay results published in ChEMBL document CHEMBL1139516, “Optimization of amide-based inhibitors of soluble epoxide hydrolase with improved water solubility” (J Med Chem, 2005).
Values after ≈ are worked out from the molar mass of the structure shown.

What was measured:
[1] = molecular target: T1, Bifunctional epoxide hydrolase 2 (Homo sapiens, UniProt P34913); assay: Inhibitory concentration against human soluble epoxide hydrolase (sEH) at 0.24 uM
T1 sequence (P34913 whole entry): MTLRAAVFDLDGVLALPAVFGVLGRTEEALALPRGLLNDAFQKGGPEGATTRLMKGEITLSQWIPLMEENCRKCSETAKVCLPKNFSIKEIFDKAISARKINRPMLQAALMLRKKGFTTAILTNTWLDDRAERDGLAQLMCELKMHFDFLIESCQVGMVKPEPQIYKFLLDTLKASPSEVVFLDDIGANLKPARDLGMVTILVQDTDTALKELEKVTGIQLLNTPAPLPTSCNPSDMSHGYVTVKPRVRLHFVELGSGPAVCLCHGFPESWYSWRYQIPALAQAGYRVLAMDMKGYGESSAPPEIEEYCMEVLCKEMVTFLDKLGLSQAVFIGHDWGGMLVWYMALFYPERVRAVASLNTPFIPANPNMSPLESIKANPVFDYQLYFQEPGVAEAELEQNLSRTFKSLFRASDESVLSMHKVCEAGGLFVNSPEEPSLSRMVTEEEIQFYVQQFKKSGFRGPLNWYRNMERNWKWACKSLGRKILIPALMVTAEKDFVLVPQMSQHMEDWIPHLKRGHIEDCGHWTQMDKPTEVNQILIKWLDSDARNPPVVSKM

[2] = molecular target: T2, Bifunctional epoxide hydrolase 2 (Mus musculus, UniProt P34914); assay: Inhibitory concentration against mouse soluble epoxide hydrolase (sEH) at 0.12 uM
T2 sequence (P34914 whole entry): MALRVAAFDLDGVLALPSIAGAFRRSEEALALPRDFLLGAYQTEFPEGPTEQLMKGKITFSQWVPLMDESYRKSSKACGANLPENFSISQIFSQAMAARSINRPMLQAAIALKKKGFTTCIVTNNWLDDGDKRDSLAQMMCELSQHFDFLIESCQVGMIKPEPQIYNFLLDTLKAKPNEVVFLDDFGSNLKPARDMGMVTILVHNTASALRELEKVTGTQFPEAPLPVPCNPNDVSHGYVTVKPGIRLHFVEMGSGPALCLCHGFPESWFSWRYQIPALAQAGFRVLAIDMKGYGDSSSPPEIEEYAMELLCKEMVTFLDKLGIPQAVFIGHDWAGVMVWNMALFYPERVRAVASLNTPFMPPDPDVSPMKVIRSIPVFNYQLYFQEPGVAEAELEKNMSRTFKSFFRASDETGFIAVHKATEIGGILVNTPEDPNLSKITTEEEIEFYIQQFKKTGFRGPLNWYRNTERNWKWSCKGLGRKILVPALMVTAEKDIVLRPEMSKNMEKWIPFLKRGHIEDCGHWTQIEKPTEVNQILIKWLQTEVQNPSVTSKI
Summary of the method: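 Recombinant murine enzyme, baculovirus-expressed, affinity-purified (≥97% pure). 0.12 μM enzyme preincubated with inhibitor 5 min at 30 °C in 0.1 M sodium phosphate pH 7.4 with 0.1 mg/mL BSA. Racemic 4-nitrophenyl-trans-2,3-epoxy-3-phenylpropyl carbonate added at 40 μM. 4-Nitrophenolate formation read at 405 nm over 1 min, 30 °C. Run in triplicate. IC50 regressed from ≥5 points, at least two on each side in the linear region.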

[3] = Solubility in sodium phosphate buffer 0.1M, pH 7.4 at 25 +/-1.5 degree C; format: physicochemical; conditions: read-out: S
Summary of the method: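 Excess solid added to 0.1 M sodium phosphate pH 7.4 at 25 ± 1.5 °C. Suspension equilibrated by 1 h sonication, then 24 h shaking. Centrifuged 5 min at 200g. Absolute amount of dissolved compound then calculated.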

[4] = Partition coefficient (logP); format: physicochemical; conditions: octanol/water
Summary of the method: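 Calculated, not measured: Crippen's method estimate.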

SMILES	IC50 [1]	IC50 [2]	solubility [3]	logP ([4]; read-out: logP)	logP [4]
O=C(CC1CCCCC1)Nc1ccccc1CO	> 100 µM	> 100 µM	–	–	–
O=C(Nc1ccccc1CO)NC1CCCCC1	> 100 µM	> 100 µM	–	–	–
CCCCCOC(=O)CCCOC(=O)Oc1cccc(Cl)c1	> 100 µM	> 100 µM	–	–	–
CCCCCOC(=O)CCCNC(=O)C12CC3CC(CC(C3)C1)C2	9.4 µM	2.8 µM	–	–	–
CCCCCCCCCCCC(=O)NC12CC3CC(CC(C3)C1)C2	–	–	0.42 µg/mL (≈ 1.26 µM)	5.52	–
COc1ccc(NC(=O)CC2CCCCC2)cc1	6.2 µM	–	–	–	–
CCCCCCCCCCNC(=O)CC12CC3CC(CC(C3)C1)C2	–	–	0.32 µg/mL (≈ 0.959 µM)	5.64	–
CCCCCOC(=O)CCCOC(=O)Cc1cccc(Cl)c1	> 100 µM	> 100 µM	–	–	–
CCCCCOC(=O)CCCOC(=O)Nc1cccc(Cl)c1	25.2 µM	17.4 µM	–	–	–
CCCCCOC(=O)CCCCC(=O)NC12CC3CC(CC(C3)C1)C2	–	–	15.1 µg/mL (≈ 43.2 µM)	3.53	–
CCCCCCC(O)CCCNC(=O)NC12CC3CC(CC(C3)C1)C2 (configuration not stated)	0.13 µM	0.05 µM	–	–	–
O=C(Cc1ccccc1CO)NC1CCCCC1	> 100 µM	> 100 µM	–	–	–
CCCCCOC(=O)CCCNC(=O)NC12CC3CC(CC(C3)C1)C2	–	–	1.44 µg/mL (≈ 4.11 µM)	–	2.77
CCCCCOC(=O)CCCNC(=O)Oc1cccc(Cl)c1	> 100 µM	> 100 µM	–	–	–
CCCCCOC(=O)CCCNC(=O)CC12CC3CC(CC(C3)C1)C2	–	–	17.4 µg/mL (≈ 49.8 µM)	3.66	–
CCCCCCCCCCNC(=O)NC12CC3CC(CC(C3)C1)C2	0.11 µM	–	0.5 µg/mL (≈ 1.49 µM)	4.76	–
